In ChEMBL document CHEMBL1124034, “Adenosine deaminase inhibitors. Synthesis and biological activity of deaza analogues of erythro-9-(2-hydroxy-3-nonyl)adenine” (J Med Chem, 1988):

Tests used:
[1] = tested on: HeLa; experiment: In vitro antitumor activity against human HeLa cell line at 144 hr; assay type: functional; conditions: read-out: ID50 (the source's name)
Outline: (§1)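 Human HeLa (cervix carcinoma) and KB (oral epidermoid carcinoma) monolayers in Eagle's MEM with nonessential amino acids, Earle's BSS, 10% fetal calf serum and penicillin/streptomycin/kanamycin. Exponentially growing cells (5×10^5) were exposed to varying drug concentrations for 72 or 144 h and counted by Coulter counter. ID50 is the concentration giving 50% growth inhibition versus untreated controls.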

[2] = tested on: L1210; experiment: In vitro antitumor activity against murine L1210 cell line at 72 h; assay type: functional; conditions: Mus musculus, L1210, 72 h; read-out: ID50 (the source's name)
[3] = tested on: KB; experiment: In vitro antitumor activity against human KB cell line at 144 h; assay type: functional; conditions: read-out: ID50 (the source's name); outline: as §1
[4] = target: T1, Adenosine deaminase (Homo sapiens, UniProt P00813); experiment: Inhibition constant (Ki) against Human erythrocyte adenosine deaminase
T1 sequence (P00813 whole entry): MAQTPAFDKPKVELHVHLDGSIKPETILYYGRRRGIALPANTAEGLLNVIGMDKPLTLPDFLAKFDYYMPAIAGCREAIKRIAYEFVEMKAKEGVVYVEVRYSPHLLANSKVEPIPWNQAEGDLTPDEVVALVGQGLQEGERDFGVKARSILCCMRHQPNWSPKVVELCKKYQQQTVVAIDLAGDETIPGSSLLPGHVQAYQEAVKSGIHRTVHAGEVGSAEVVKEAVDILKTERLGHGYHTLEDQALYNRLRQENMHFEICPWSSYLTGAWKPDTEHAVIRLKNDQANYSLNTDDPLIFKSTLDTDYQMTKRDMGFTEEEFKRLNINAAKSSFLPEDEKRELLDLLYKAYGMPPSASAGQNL

[5] = target: T2, Adenosine deaminase (Bos taurus, UniProt P56658); experiment: Inhibition constant (Ki) against calf intestine adenosine deaminase
T2 sequence (P56658 whole entry): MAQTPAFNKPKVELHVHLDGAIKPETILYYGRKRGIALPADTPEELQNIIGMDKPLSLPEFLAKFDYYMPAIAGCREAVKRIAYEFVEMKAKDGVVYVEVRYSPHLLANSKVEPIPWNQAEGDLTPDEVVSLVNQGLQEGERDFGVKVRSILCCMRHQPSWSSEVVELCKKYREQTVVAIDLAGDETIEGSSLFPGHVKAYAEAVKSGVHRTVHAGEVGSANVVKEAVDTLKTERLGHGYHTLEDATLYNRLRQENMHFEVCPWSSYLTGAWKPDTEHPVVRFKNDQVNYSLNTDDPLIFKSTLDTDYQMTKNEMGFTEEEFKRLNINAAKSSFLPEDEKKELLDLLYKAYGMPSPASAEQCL

[6] = tested on: P388; experiment: In vitro antitumor activity against murine doxorubicin-resistant P388 cell line at 72 h; assay type: functional; conditions: Mus musculus, P388, 72 h; read-out: ID50 (the source's name)
[7] = tested on: P388; experiment: In vitro antitumor activity against murine P388 cell line at 72 h; assay type: functional; conditions: Mus musculus, P388, 72 h; read-out: ID50 (the source's name)
[8] = tested on: KB; experiment: In vitro antitumor activity against human KB cell line at 72 h; assay type: functional; conditions: read-out: ID50 (the source's name); outline: as §1
[9] = tested on: HeLa; experiment: In vitro antitumor activity against human HeLa cell line at 72 h; assay type: functional; conditions: read-out: ID50 (the source's name); outline: as §1
[10] = tested on: P388; experiment: In vitro antitumor activity against murine doxorubicin resistant P388 cell line at 72 h; assay type: functional; conditions: Mus musculus, P388, 72 h; read-out: ID50 (the source's name)
[11] = tested on: HeLa; experiment: In vitro antitumor activity against human HeLa cell line at 144 h; assay type: functional; conditions: read-out: ID50 (the source's name); outline: as §1

Which IC50 [1] does the source give for CCCCCCC(C(C)O)n1cnc2c(N)cccc21 (centres undefined) here?
The IC50 was 18.6 µM.

And the IC50 [2]?
Its IC50 is 26.8 µM.

What about the IC50 [3] of the same compound?
Its IC50 is 30.1 µM.

What about the Ki [4] of the same compound?
The Ki was 15 µM.

What about the Ki [5] of the same compound?
The Ki was 71 µM.

And the IC50 [6]?
Its IC50 is 47.9 µM.

What about the IC50 [7] of the same compound?
Its IC50 is 62.9 µM.

And the IC50 [8]?
The IC50 was 32.8 µM.

And the IC50 [9]?
The IC50 was 38.3 µM.

What does the source list for CCCCCCC(C(C)O)n1cnc2c(N)nccc21 (centres undefined)?
IC50 [10]: 19.2 µM; IC50 [11]: 18.6 µM; IC50 [2]: 18.6 µM; IC50 [3]: 5.5 µM; Ki [4]: 0.0063 µM; IC50 [7]: 21.8 µM; IC50 [8]: 31.9 µM; IC50 [9]: 142 µM

Which results are given for CCCCCCC(C(C)O)n1ccc2c(N)ncnc21 (centres undefined)?
IC50 [10]: 3.8 µM; IC50 [11]: 4.7 µM; IC50 [2]: 18.4 µM; IC50 [3]: 8.5 µM; Ki [4]: 180 µM; Ki [5]: 400 µM; IC50 [7]: 20.7 µM; IC50 [8]: 20.7 µM; IC50 [9]: 60.4 µM

What does the source list for CCCCCCC(C(C)O)n1cnc2c(N)ccnc21 (centres undefined)?
IC50 [10]: 38.2 µM; IC50 [11]: 21.8 µM; IC50 [2]: 49.1 µM; IC50 [3]: 30 µM; Ki [4]: 0.12 µM; IC50 [7]: 98.2 µM; IC50 [8]: 49.1 µM; IC50 [9]: 112 µM

How did the IC50 [10] turn out when CCCCCC[C@@H]([C@@H](C)O)n1cnc2c(N)ncnc21 [EHNA] was run?
The IC50 was 13.4 µM.

What about the IC50 [11] of the same compound?
Its IC50 is 23.4 µM.

And the IC50 [2]?
The IC50 was 22.9 µM.

What about the IC50 [3] of the same compound?
The IC50 was 46.3 µM.

And the Ki [4]?
The Ki was 0.0043 µM.

What about the IC50 [7] of the same compound?
The IC50 was 27.2 µM.

And the IC50 [8]?
The IC50 was 81.6 µM.

What about the IC50 [9] of the same compound?
Its IC50 is 179 µM.

Which IC50 [1] does the source give for Nc1ncnc2c1ncn2[C@@H]1O[C@H](CO)[C@@H](O)[C@@H]1O [VIDARABINE] here?
The IC50 was 27.7 µM.

What about the IC50 [2] of the same compound?
Its IC50 is 23.6 µM.

What about the IC50 [3] of the same compound?
The IC50 was 25.4 µM.

And the IC50 [6]?
The IC50 was 10.8 µM.

What about the IC50 [7] of the same compound?
The IC50 was 12.7 µM.

And the IC50 [8]?
The IC50 was 89.8 µM.

What about the IC50 [9] of the same compound?
Its IC50 is 46 µM.
